Results from different studies.
Protocols differ between the studies behind these lines.
Target: Homeodomain-interacting protein kinase 3 (HIPK3, Homo sapiens, UniProt Q9H422)

c1cncc(-c2cccc(Nc3nccc(NC4CCCCC4)n3)c2)c1 — remaining binding (binding; competition with immobilised ligand; 10 µM): 57%
CCS(=O)(=O)c1cc2cc(C[C@@](O)(CC(C)(C)c3ccc(F)cc3C(N)=O)C(F)(F)F)[nH]c2cn1 — remaining binding (cell-free assay; competition with immobilised ligand; 1 µM): 65%
O=C(NCCCN1CCOCC1)c1ccc(Nc2nccc(-c3cc4ccccc4s3)n2)cc1 — remaining binding (binding; competition with immobilised ligand; 1 µM): 39%
CN(C)C(=O)Cn1cc(-c2nc(C3(c4ccc(-c5cnc(N)nc5)cc4)CC3)no2)cn1 — remaining binding (cell-free assay; competition with immobilised ligand; 1 µM): 71%
CC1CCCN1c1nccc(-c2cnn3ncccc23)n1 (stereo not shown) — remaining binding (binding; 1 µM): 100%
O=C(c1ccc(Nc2nccc(-c3cc4ccccc4s3)n2)cc1)N1CCC(N2CCCC2)CC1 — remaining binding (binding; competition with immobilised ligand; 1 µM): 19%
Cn1nc(C(F)(F)F)cc1-c1cnc(N2CCc3cc(S(=O)(=O)Nc4c(F)cc(Cl)cc4F)cc(N4CCCC4=O)c32)nc1 — remaining binding (cell-free assay; competition with immobilised ligand; 1 µM): 85%
CN(C)c1ncc(F)c(-c2cnn3ncccc23)n1 — remaining binding (binding; 1 µM): 65%
CC(=O)N1CCC(c2ccc(C(=O)NC3=NCCN3)cc2C(F)(F)F)CC1 — remaining binding (cell-free assay; competition with immobilised ligand; 1 µM): 72%
COc1cnc(Nc2cccc(S(N)(=O)=O)c2)nc1N1CCN(c2ccccc2)CC1 — remaining binding (binding; competition with immobilised ligand; 1 µM): 100%
N[C@H]1CCN(c2nccc(-c3cnn4ncccc34)n2)C1 — remaining binding (binding; 1 µM): 91%
Nc1ncc2c(n1)-c1c([nH]c3ccc(C#CC4CC4)cc13)CCCC2 — remaining binding (binding; competition with immobilised ligand; 1 µM): 78%
Cc1cc(NC(=O)c2cccc(S(F)(F)(F)(F)F)c2)cc(-n2ccn3nc(-c4cccnc4)cc23)c1 — remaining binding (cell-free assay; competition with immobilised ligand; 1 µM): 88.8%
C[C@H]1CCN(c2nccc(-c3cnn4ncccc34)n2)C1 — remaining binding (binding; 1 µM): 61%
Cc1cnc(Nc2ccc(C(=O)N3CCC(N4CCCC4)CC3)cc2)nc1-c1cc2ccccc2s1 — remaining binding (binding; competition with immobilised ligand; 1 µM): 3.1%
O=C(N[C@H]1CCCCC/C=C\C2C[C@@]2(C(=O)O)NC(=O)[C@@H]2C[C@@H](Oc3ccncc3)CN2C1=O)OC1CCCC1 (stereo partly shown) — remaining binding (binding; competition with immobilised ligand; 1 µM): 100%
CN(CCCC(F)(F)F)c1nccc(-c2cnn3ncccc23)n1 — remaining binding (binding; 1 µM): 88%
CS(=O)(=O)c1cc(C2(NC(=O)c3cncc4c3cnn4-c3ccc(F)cc3)CC2)ccn1 — remaining binding (cell-free assay; competition with immobilised ligand; 1 µM): 85%
COc1ccnn2ncc(-c3ccnc(N(C)C)n3)c12 — remaining binding (binding; 1 µM): 80%
COc1ncc2cc3ccccc3nc2c1C#N — remaining binding (cell-free assay; competition with immobilised ligand; 5 µM): 100%
O=C(NCC1CCOCC1)c1n[nH]cc1NC(=O)c1c(F)cccc1F — remaining binding (binding; competition with immobilised ligand; 1 µM): 63%
FC(F)(F)Oc1cccc(-c2cnc3ccc(-c4ccncc4)nn23)c1 — remaining binding (cell-free assay; competition with immobilised ligand; 5 µM): 0.7%
